The record followed here is ChEMBL document CHEMBL2384900, “Synthesis and cytotoxicity of oligomycin A derivatives modified in the side chain” (Bioorg Med Chem, 2013).

The test system of one assay is HCT-116. As to the kind of experiment: Cytotoxicity against human HCT116 cells after 72 hrs by MTT assay. It counts as functional, cell-based. To be noted: HCT-116, 72 h. The gist of the method: (§1)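 Cells are exposed to compound for 72 h, and viability is then read by MTT assay. IC50 is reported as the mean of 3 independent measurements with SD. hFB-hTERT6 is a non-malignant human skin fibroblast line.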

For another assay, the system named is K562. As to the kind of experiment: Cytotoxicity against human K562 cells after 72 hrs by MTT assay. To be noted: K562, 72 h. It counts as functional, cell-based. In outline: as §1
Assay [1] deals with Streptomyces fradiae. As to the kind of experiment: Antibacterial activity against Streptomyces fradiae ATCC 19609 at 0.1 nmol/disk after 24 hrs. In kind it is functional. The gist of the method:
(§2)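 Disk diffusion assay. Streptomyces fradiae spores are mixed into MG soft agar (0.7% agar, pH 7.5) and poured over MG agar plates (2% agar), 10⁷ spores per dish. After the agar sets, paper disks impregnated with compound are placed on the plates. Plates are incubated 24 h at 28 °C, and the diameter of the growth-inhibition halo around each disk is measured.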

The nature of assay [2]: Cytotoxicity against human hFB-hTERT6 cells after 72 hrs by MTT assay. It counts as cell-based. The note with it: hFB-hTERT6, 72 h. In outline: as §1
For assay [3], the system named is Streptomyces fradiae. As to the kind of experiment: Antibacterial activity against Streptomyces fradiae ATCC 19609 at 1 nmol/disk after 24 hrs. It counts as functional. In outline: as §2
The subject of assay [4] is Streptomyces fradiae. In words: Antibacterial activity against Streptomyces fradiae ATCC 19609 at 10 nmol/disk after 24 hrs. In kind it is functional. The gist of the method:
as §2

Assay [5] concerns Streptomyces fradiae. In words: Antibacterial activity against Streptomyces fradiae ATCC 19609 at 100 nmol/disk after 24 hrs. It counts as functional. The gist of the method:
as §2

Assay [6] concerns Streptomyces fradiae. As to the kind of experiment: Antibacterial activity against Streptomyces fradiae ATCC 19609 at 0.001 nmol/disk after 24 hrs. In kind it is functional. The gist of the method:
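Disk diffusion on S. fradiae: spore suspension mixed into MG soft agar (0.7%), pH 7.5, poured over MG agar (2%) at 10⁷ spores per dish; after solidification, paper disks carrying test compound laid on lawn; grown 24 h at 28 °C; growth-inhibition halo diameter around disks measured.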

Bounds are passed on as bounds.

Take `CC[C@H]1/C=C/C=C/C[C@@H](C)[C@H](O)[C@@](C)(O)C(=O)[C@@H](C)[C@H](O)[C@@H](C)C(=O)[C@@H](C)[C@H](O)[C@@H](C)/C=C/C(=O)O[C@@H]2[C@H](C)[C@H](CC1)O[C@]1(CC[C@H](C)[C@H](C[C@@H](C)OS(C)(=O)=O)O1)[C@H]2C`: the IC50 with HCT-116 is 6400 nM; with K562, 5800 nM. The “diameter of the inhibition zone (DIZ)” value with Streptomyces fradiae [1] came to 9.5 mm.
In the case of `CC[C@H]1/C=C/C=C/C[C@@H](C)[C@H](O)[C@@](C)(O)C(=O)[C@@H](C)[C@H](O)[C@@H](C)C(=O)[C@@H](C)[C@H](O)[C@@H](C)/C=C/C(=O)O[C@@H]2[C@H](C)[C@H](CC1)O[C@]1(CC[C@H](C)[C@H](C[C@H](C)N=[N+]=[N-])O1)[C@H]2C`, the values for the IC50 (in assay [2]; in the assay with HCT-116; with K562) were 1900 nM, 200 nM and 140 nM, respectively. Also, in the assay with Streptomyces fradiae [3], the “diameter of the inhibition zone (DIZ)” value stood at 7.5 mm.
Regarding `CC[C@H]1/C=C/C=C/C[C@@H](C)[C@H](O)[C@@](C)(O)C(=O)[C@@H](C)[C@H](O)[C@@H](C)C(=O)[C@@H](C)[C@H](O)[C@@H](C)/C=C/C(=O)O[C@@H]2[C@H](C)[C@H](CC1)O[C@]1(CC[C@H](C)[C@H](C[C@H](C)n3cc(-c4ccccc4)nn3)O1)[C@H]2C`, the results for the IC50 (in assay [2]; in the assay on K562) were 3000 nM and 150 nM, respectively. In the assay on Streptomyces fradiae [1], the “diameter of the inhibition zone (DIZ)” value is 7.5 mm.
`CC[C@H]1/C=C/C=C/C[C@@H](C)[C@H](O)[C@@](C)(O)C(=O)[C@@H](C)[C@H](O)[C@@H](C)C(=O)[C@@H](C)[C@H](O)[C@@H](C)/C=C/C(=O)O[C@@H]2[C@H](C)[C@H](CC1)O[C@]1(CC[C@H](C)[C@H](C[C@H](C)n3cc(C(=O)OC)nn3)O1)[C@H]2C`: the IC50 in assay [2] was 2000 nM; in the assay on K562, 150 nM. Further, in the assay with Streptomyces fradiae [4], the “diameter of the inhibition zone (DIZ)” value is 8 mm.
As for `CC[C@H]1/C=C/C=C/C[C@@H](C)[C@H](O)[C@@](C)(O)C(=O)[C@@H](C)[C@H](O)[C@@H](C)C(=O)[C@@H](C)[C@H](O)[C@@H](C)/C=C/C(=O)O[C@@H]2[C@H](C)[C@H](CC1)O[C@]1(CC[C@H](C)[C@H](C[C@H](C)n3cc(C(=O)O)nn3)O1)[C@H]2C`, the values for the IC50 (in assay [2]; with K562) were > 50000 nM and > 12500 nM, respectively. In addition, the “diameter of the inhibition zone (DIZ)” value in the assay with Streptomyces fradiae [5] came out at 8 mm.
Turning to `CC[C@H]1/C=C/C=C/C[C@@H](C)[C@H](O)[C@@](C)(O)C(=O)[C@@H](C)[C@H](O)[C@@H](C)C(=O)[C@@H](C)[C@H](O)[C@@H](C)/C=C/C(=O)O[C@@H]2[C@H](C)[C@H](CC1)O[C@]1(CC[C@H](C)[C@H](C[C@H](C)n3cc(C(=O)NCCN(C)C)nn3)O1)[C@H]2C`, the IC50 worked out at 2000 nM in assay [2], 700 nM in the assay with HCT-116 and 220 nM in the assay on K562. In the assay on Streptomyces fradiae [3], the “diameter of the inhibition zone (DIZ)” value is reported as 8 mm.
In the case of `CC[C@@H]1/C=C/C=C/C[C@H](C)[C@H](O)[C@](C)(O)C(=O)[C@H](C)[C@@H](O)[C@H](C)C(=O)[C@H](C)[C@@H](O)[C@H](C)/C=C/C(=O)O[C@H]2[C@@H](C)[C@@H](CC1)O[C@@]1(CC[C@@H](C)[C@@H](C[C@H](C)O)O1)[C@@H]2C` [OLIGOMYCIN A], the “diameter of the inhibition zone (DIZ)” value with Streptomyces fradiae [6] is on record as 10 mm. In addition, the IC50 in assay [2] is 7500 nM; in the assay with HCT-116, 1000 nM; with K562 it was 160 nM.
